M4 antag – human M4 muscarinic receptor antagonists, primary screen, CHO cells, Fluo-8 calcium fluorescence. Muscarinic acetylcholine receptor M4 (Homo sapiens), P08173. CHO-hM4 cells, ACh EC80. inhibition, % at 3 µM. 0.73% of 360,000 active;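 active = inhibition above its plate's cutoff, the mean inhibition of sample wells plus 3 SD, cut at about 27% in these data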;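 also: 0% = acetylcholine EC80 with DMSO and 100% = DMSO without agonist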
CHRM5 PAM – human M5 muscarinic receptor positive allosteric modulators, primary screen, CHO-K1 cells, Fluo-8 calcium fluorescence | Muscarinic acetylcholine receptor M5 (Homo sapiens), P08912 | CHO-K1 hM5, ACh EC20 PAM; 0% = ACh EC20, 100% = ACh EC100 | activation, % at 3 µM | 0.3% of 360,000 active | AID 624038, 2012;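 active = activation above the run cutoff, the mean activation of all test compounds plus 3 SD, cut at about 18% in these data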
Target sequence (P08912 whole entry, looked up): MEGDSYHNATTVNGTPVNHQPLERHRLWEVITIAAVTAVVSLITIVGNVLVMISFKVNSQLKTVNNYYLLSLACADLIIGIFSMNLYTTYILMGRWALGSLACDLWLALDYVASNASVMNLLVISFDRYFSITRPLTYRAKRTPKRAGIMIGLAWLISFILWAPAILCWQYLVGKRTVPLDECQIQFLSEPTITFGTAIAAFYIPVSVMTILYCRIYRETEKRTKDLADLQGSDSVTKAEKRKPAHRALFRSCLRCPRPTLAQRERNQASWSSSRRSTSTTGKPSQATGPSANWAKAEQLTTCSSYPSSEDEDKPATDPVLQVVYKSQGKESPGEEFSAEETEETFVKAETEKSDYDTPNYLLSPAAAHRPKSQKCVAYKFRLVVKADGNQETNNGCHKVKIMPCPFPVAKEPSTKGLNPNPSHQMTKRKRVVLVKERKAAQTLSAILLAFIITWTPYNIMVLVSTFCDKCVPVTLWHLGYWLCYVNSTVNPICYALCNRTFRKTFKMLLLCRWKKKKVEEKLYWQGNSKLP
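Replicates: One well per compound, no replicates | System: Human M5 receptor in CHO-K1 cells | Benchmarks: Low control EC20 acetylcholine (0%), high control EC100 acetylcholine (100%) | Probe or stimulus: Acetylcholine, EC20 level | Times: Fluo-8 loading 80 min at 37 °C plus 30 min room temperature | Signal: Intracellular calcium via Fluo-8 fluorescence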
M5 ag – human M5 muscarinic receptor agonists, primary screen, CHO-K1 cells, Fluo-8 calcium fluorescence; Muscarinic acetylcholine receptor M5 (Homo sapiens), P08912; CHO-K1 hM5 cells; 0% DMSO wells, 100% maximal acetylcholine response; activation, % at 3 µM; 0.19% of 360,000 active;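 active = activation above the run's mean over test compounds plus 3 SD, cut at about 23% in these data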;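 also: signal is peak over basal fluorescence ratio across the kinetic read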
CHRM5 antagonist – human M5 muscarinic receptor antagonists, primary screen, CHO cells, Fluo-8 calcium fluorescence. Muscarinic acetylcholine receptor M5 (Homo sapiens), P08912. CHO-hM5 cells, ACh EC80. inhibition, % at 3 µM. 0.59% of 360,000 active. AID 624040, 2012;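 active = inhibition above a per-plate cutoff, the mean of that plate's test compounds plus 3 SD, cut at about 27% in these data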;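 also: 0% = acetylcholine EC80 with DMSO and 100% = DMSO without agonist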
CHRM4 agonist – human M4 muscarinic receptor agonists, primary screen, CHO-K1 cells, Fluo-8 calcium fluorescence; 0.14% of 360,000 active; AID 624127, 2012; CHO-K1 hM4/Gqi5; vehicle 0%, full acetylcholine response 100%; activation, % at 3 µM; Muscarinic acetylcholine receptor M4 (Homo sapiens), P08173;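 active = activation above the run mean over all test wells plus 3 SD, cut at about 32% in these data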;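 also: peak over basal fluorescence ratio per well then scaled between controls; 0% = DMSO wells and 100% = acetylcholine at EC100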
M4 PAM – human M4 muscarinic receptor positive allosteric modulators, primary screen, CHO-K1 cells, Fluo-8 calcium fluorescence | AID 624126, 2012 | activation, % at 3 µM | Muscarinic acetylcholine receptor M4 (Homo sapiens), P08173 | 0.4% of 360,000 active | CHO-K1 hM4/Gqi5, ACh EC20; 0% = ACh EC20, 100% = maximal ACh;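 active = activation above its plate's cutoff, the mean activation of sample wells plus 3 SD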
Active calls of the source: *. Most compounds without a hit are left out; they make up all but 1.8% or so of the library.

SMILES	M4 antag	CHRM5 PAM	M5 ag	CHRM5 antagonist	CHRM4 agonist	M4 PAM
CN/C=C(/Cl)P(=O)(OC(C)C)OC(C)C	5	15	5	-5	1	9
COC(=O)C(O)(c1ccc(NC(=S)NC(=O)c2ccc(Cl)cc2Cl)c(C)c1)C(F)(F)F (stereo not drawn)	11	-14	11	27*	22	-19
CSCCC(c1nnnn1Cc1ccccc1)N1CCC(n2c(=O)[nH]c3ccccc32)CC1 (stereo not drawn)	23	-12	30*	7	23	-15
C=C1C(C)C2C(Cc3ccccc3)NC(=O)C23C(OC(C)=O)C=CC(C)(O)CC(C)CC=CC3C1O (stereo not drawn)	-19	21*	4	-12	2	7
CC1CC(OC(=O)c2ccccc2)CC(C)N1C (stereo not drawn)	30*	-17	-7	16	0	-17
CCC(CO)(C(=O)OC1C[N+]2(C)CCC1CC2)c1ccccc1 (stereo not drawn)	99*	-19	-11	99*	-1	-25
C[N+]1(C)[C@@H]2CC[C@H]1CC(OC(=O)[C@@H](CO)c1ccccc1)C2 (stereo partly drawn)	99*	-22	-10	99*	0	-18
Cc1nn(Cc2ccccc2Cl)c(Cl)c1C(=O)O	-14	-12	-5	10	0	6
OC(CC#CCN1CCCCCC1)(c1ccccc1)C1CCCC1 (stereo not drawn)	91*	-32	-21	84*	7	-17
O=C(Nc1ccc(C(F)(F)F)cc1)OC1CN2CCC1CC2 (stereo not drawn)	-5	-7	-16	6	4	-20
C[N+]1(C)[C@@H]2CC[C@H]1CC(OC(=O)C(CO)c1ccccc1)C2 (stereo partly drawn)	99*	-18	-2	99*	1	-18
CCCCCCCCn1sccc1=O	13	-4	8	8	5	-8
O=C(c1ccc(Cl)cc1)C1CCCN(Cc2cccc3cccnc23)C1 (stereo not drawn)	12	-15	-10	23	18	-24
O=C(Nc1cccnc1)c1c(O)c2c(n(Cc3ccccc3)c1=O)CCCC2	1	1	-3	-5	0	0
COc1ccc(-[n+]2c(-c3ccccc3)cc(-c3ccc(C)cc3)cc2-c2ccccc2)cc1	82*	-34	-24	81*	7	-20
O=C(c1ccc(F)c([N+](=O)[O-])c1)N1CC2CC(C1)c1cccc(=O)n1C2 (stereo not drawn)	2	-3	-3	12	0	3
O=c1[nH]c(=O)n(Cc2ccc(F)cc2)c(O)c1C=NCC1CCCO1 (stereo not drawn)	-10	38*	0	-18	1	6
CC1(C)CSC(=NCc2ccccc2)N1	19	-19	26*	9	64*	-28
O=C(/C=C/c1ccccc1)N1Cc2ccccc2-n2nncc2C1	-14	-7	0	12	4	8
O=c1c2ccccc2nc(-c2ccccc2)n1-c1ccncc1	8	-4	1	-2	2	4
O=C(NCC1=C(c2ccc3ccccc3c2)C[C@@H]2CC[C@H]1N2Cc1ccco1)c1nccs1	-10	-7	-2	16	6	-14
Cc1ccc(-c2cc(-c3ccc(C)cc3)[n+](-c3ccc(C(=O)[O-])cc3)c(-c3ccc(C)cc3)c2)cc1	-1	0	-9	6	0	4
